In ChEMBL document CHEMBL1148554, “Hydroxylated analogues of the orally active broad spectrum antifungal, Sch 51048 (1), and the discovery of posaconazole [Sch 56592; 2 or (S,S)-5]” (2006):
Converted amounts (≈) assume the structure as drawn.

Legend:
Candida albicans = assay: Antifungal activity against Candida albicans; type: functional
Outline: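 Geometric mean MIC across 26–30 C. albicans strains.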

Aspergillus = assay: Antifungal activity against Aspergillus species; type: functional
Outline: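 Geometric mean MIC across 37 Aspergillus strains: 17 A. fumigatus, 11 A. flavus, 5 A. niger and 4 A. terreus.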

SMILES	MIC (Candida albicans) [µg/mL]	MIC (Aspergillus) [µg/mL]
C[C@H]([C@@H](C)O)n1ncn(-c2ccc(N3CCN(c4ccc(OC[C@@H]5CO[C@@](Cn6cncn6)(c6ccc(F)cc6F)C5)cc4)CC3)cc2)c1=O	< 0.006	0.09 (≈ 0.131 µM)
CC[C@H]([C@@H](C)O)n1ncn(-c2ccc(N3CCN(c4ccc(OC[C@@H]5CO[C@@](Cn6cncn6)(c6ccc(F)cc6F)C5)cc4)CC3)cc2)c1=O	0.014 (≈ 0.02 µM)	< 0.077
C[C@H](O)[C@@H](C)n1ncn(-c2ccc(N3CCN(c4ccc(OC[C@@H]5CO[C@@](Cn6cncn6)(c6ccc(F)cc6F)C5)cc4)CC3)cc2)c1=O	0.03 (≈ 0.0437 µM)	0.08 (≈ 0.116 µM)
CC[C@H]([C@H](C)O)n1ncn(-c2ccc(N3CCN(c4ccc(OC[C@@H]5CO[C@@](Cn6cncn6)(c6ccc(F)cc6F)C5)cc4)CC3)cc2)c1=O	0.022 (≈ 0.0314 µM)	< 0.09
C[C@@H](O)[C@H](C)n1ncn(-c2ccc(N3CCN(c4ccc(OC[C@@H]5CO[C@@](Cn6cncn6)(c6ccc(F)cc6F)C5)cc4)CC3)cc2)c1=O	< 0.007	< 0.05
C[C@H](O)[C@H](C)n1ncn(-c2ccc(N3CCN(c4ccc(OC[C@@H]5CO[C@@](Cn6cncn6)(c6ccc(F)cc6F)C5)cc4)CC3)cc2)c1=O	0.02 (≈ 0.0291 µM)	0.06 (≈ 0.0874 µM)
CC[C@@H]([C@@H](C)O)n1ncn(-c2ccc(N3CCN(c4ccc(OC[C@@H]5CO[C@@](Cn6cncn6)(c6ccc(F)cc6F)C5)cc4)CC3)cc2)c1=O (mixture of isomers)	0.019	< 0.086
CC[C@@H]([C@H](C)O)n1ncn(-c2ccc(N3CCN(c4ccc(OC[C@@H]5CO[C@@](Cn6cncn6)(c6ccc(F)cc6F)C5)cc4)CC3)cc2)c1=O [POSACONAZOLE]	0.018 (≈ 0.0257 µM)	< 0.048
